This passage reports concentration and Drug uptake results from ChEMBL document CHEMBL1255242, “Concentrations of dapivirine in the rhesus macaque and rabbit following once daily intravaginal administration of a gel formulation of [14C]dapivirine for 7 days” (Antimicrob Agents Chemother, 2008).

A short description of data set [1]: Drug level in rabbit cervical tissue at 0.5 ml/day administered intravaginally for 7 days measured 24 hrs after final dose by […]. Conditions: read-out: Drug uptake. The format is ADME, Oryctolagus cuniculus. An outline of the steps: (§1)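 Six female rabbits received 0.5 ml/day of [14C]dapivirine gel (nominal 0.09 mg/ml, 15 μCi/ml) intravaginally once daily for 7 days by feeding tube inserted about 6 cm, with a collar for about 8 h. Two rabbits per time point were killed at 1, 8 and 24 h after the final dose. PBS-rinsed vaginal wall and ectocervix were homogenized in 2:1 H2O-ACN and extracted with t-butylmethylether. A single LC-MS/MS run was used (0.250–250 ng/g; 10-point weighted quadratic calibration).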

The nature of data set [2]: Drug level in rhesus monkey inguinal lymph node at 1 ml/day administered intravaginally for 7 days measured 24 hrs after final dose by LC-MS/MS analysis. The data set is classed as ADME, tissue-based, Macaca mulatta. Particulars: read-out: Drug uptake. The method, boiled down:
(§2)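 Nine female macaques were sedated with ketamine (5–20 mg/kg) and given 1 ml/day of [14C]dapivirine gel (nominal 0.09 mg/ml, 15 μCi/ml) intravaginally once daily for 7 days. Three animals per time point were killed (iv pentobarbital, 65 mg/kg) at 1, 24 and 48 h after the final dose. Vaginal wall, ectocervix, and inguinal and iliac lymph nodes were assayed by LC-MS/MS (0.250–250 ng/g). Values below LLOQ were set to 0 for means.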

Data set [3] is described as follows: Drug level in rhesus monkey cervical tissue at 1 ml/day administered intravaginally for 7 days measured 48 hrs after final dose by LC-MS/MS analysis. The format is ADME, Macaca mulatta. Conditions: read-out: Drug uptake. An outline of the steps:
as §2

Data set [4] has as its system Plasma. In words: Drug level in rabbit plasma at 0.5 ml/day administered intravaginally for 7 days by liquid scintillation counting. Particulars: other, 168 h.
Data set [5] can be described thus: Drug level in rhesus monkey inguinal lymph node at 1 ml/day administered intravaginally for 7 days measured 48 hrs after final dose by LC-MS/MS analysis. Particulars: read-out: Drug uptake. The data set is classed as ADME, tissue-based, Macaca mulatta. An outline of the steps: as §2
Data set [6] in a line: Drug level in rhesus monkey inguinal lymph node at 1 ml/day administered intravaginally for 7 days measured 1 hr after final dose by LC-MS/MS analysis. The data set is classed as ADME, tissue-based, Macaca mulatta. Conditions: read-out: Drug uptake. The method, boiled down:
as §2

A short description of data set [7]: Drug level in rhesus monkey vaginal tissue at 1 ml/day administered intravaginally for 7 days measured 48 hrs after final dose by LC-MS/MS analysis. The format is ADME, Macaca mulatta, Vagina. Conditions: read-out: Drug uptake. The method, boiled down:
as §2

In data set [8] the test system is Plasma. Briefly: Drug level in rhesus monkey plasma at 1 ml/day administered intravaginally for 7 days by LC-MS/MS analysis. The format is ADME, cell-free, Macaca mulatta. Particulars: other, 168 h, in the assay text read “liquid scintillation counting” for “LC-MS/MS analysis”.
Data set [9] is described as follows: Drug level in rhesus monkey ileac lymph node at 1 ml/day administered intravaginally for 7 days measured 1 hr after final dose by LC-MS/MS analysis. The data set is classed as ADME, tissue-based, Macaca mulatta. Conditions: read-out: Drug uptake. An outline of the steps:
as §2

Data set [10] is described as follows: Drug level in rabbit vaginal tissue at 0.5 ml/day administered intravaginally for 7 days measured 1 hr after final dose by […]. The data set is classed as ADME, Oryctolagus cuniculus, Vagina. Conditions: read-out: Drug uptake. The method, boiled down: as §1
Data set [11] is described as follows: Drug level in rhesus monkey cervical tissue at 1 ml/day administered intravaginally for 7 days measured 1 hr after final dose by LC-MS/MS analysis. The format is ADME, Macaca mulatta. Particulars: read-out: Drug uptake. The method, boiled down:
as §2

The nature of data set [12]: Drug level in rhesus monkey vaginal tissue at 1 ml/day administered intravaginally 7 days measured 1 hr after final dose by LC-MS/MS analysis. The format is ADME, Macaca mulatta, Vagina. Conditions: read-out: Drug uptake. An outline of the steps:
as §2

Data set [13] in a line: Drug level in rhesus monkey vaginal tissue at 1 ml/day administered intravaginally for 7 days measured 24 hrs after final dose by LC-MS/MS analysis. Conditions: read-out: Drug uptake. The format is ADME, Macaca mulatta, Vagina. The method, boiled down:
as §2

Data set [14] can be described thus: Drug level in rhesus monkey ileac lymph node at 1 ml/day administered intravaginally for 7 days measured 48 hrs after final dose by LC-MS/MS analysis. Conditions: read-out: Drug uptake. The data set is classed as ADME, tissue-based, Macaca mulatta. An outline of the steps:
as §2

The nature of data set [15]: Drug level in rhesus monkey cervical tissue at 1 ml/day administered intravaginally for 7 days measured 24 hrs after final dose by LC-MS/MS analysis. The data set is classed as ADME, Macaca mulatta. Particulars: read-out: Drug uptake. An outline of the steps:
as §2

Data set [16] can be described thus: Drug level in rhesus monkey ileac lymph node at 1 ml/day administered intravaginally for 7 days measured 24 hrs after final dose by LC-MS/MS analysis. The format is ADME, tissue-based, Macaca mulatta. Conditions: read-out: Drug uptake. The method, boiled down: as §2

Some results are limits rather than exact numbers.

For `Cc1cc(C)c(Nc2ccnc(Nc3ccc([14C]#N)cc3)n2)c(C)c1` [[14C]DAPIVIRINE], the concentration at 24 h in [1] is at least 2.5 ng/g; in data set [2], 1.77 ng/g; in [13], 1160 ng/g; in data set [15] it was 271 ng/g; in data set [16], 11.6 ng/g. The concentration at 48 h in data set [3] turned out to be 81 ng/g; in [5], 0.48 ng/g; in data set [7] it was 515 ng/g; in [14], 1.16 ng/g. In addition, the Drug uptake in data set [4] is recorded as 246 dpm/ml; in [8], “<= 83 dpm/ml”. The concentration at 1 h in [6] is 10.6 ng/g; in [9], 14.9 ng/g; in data set [10], over 3000 ng/g; in data set [11] it was 2400 ng/g; in [12], 4260 ng/g.
